According to ChEMBL document CHEMBL3758117, “Discovery of indeno[1,2-b]quinoxaline derivatives as potential anticancer agents” (Eur J Med Chem, 2016):
The source made the active and inactive calls. No cut-off for these calls is given here.

Legend:
[1] = Cell cycle arrest in human HuH7 cells assessed as accumulation at G1 phase at 1 uM for 24 hrs by propidium iodide staining based flow cytometry (reference value: 62.1 +/- 1.4%); format: functional; details: Huh-7
[2] = tested on: Huh-7; experiment: Antitumor activity against human HuH7 cells xenografted in zebrafish assessed as reduction in tumor size after 24 to 48 hrs post injection by fluorescence microscopy; format: functional, cell-based
How it was run: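 About 100 Huh-7 cells were implanted into the yolk sac of anesthetized 48 hpf zebrafish embryos. Embryos were then kept in water containing compound at 0.1 to 2.0 μg/ml for 24 and 48 h post-injection. Embryos were imaged by fluorescence microscopy, with red fluorescence intensity taken as proportional to xenograft tumor size.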

[3] = Cell cycle arrest in human HuH7 cells assessed as accumulation at sub G1 phase at 5 uM for 24 hrs by propidium iodide staining based flow cytometry (reference value: 1.3 +/- 0.7%); format: functional; details: Huh-7
[4] = tested on: MRC5; experiment: Selectivity index, ratio of IC50 for human MRC5 cells to IC50 for human PC3 cells; format: functional
[5] = Cell cycle arrest in human HuH7 cells assessed as accumulation at subG1 phase at 1 uM for 24 hrs by propidium iodide staining based flow cytometry (reference value: 1.3 +/- 0.7%); format: functional; details: Huh-7
[6] = Induction of apoptosis in human HuH7 cells assessed as upregulation of activated caspase 7 at 1 to 10 uM after 24 hrs by Western blot analysis; format: functional, cell-based; details: Huh-7
How it was run: (§1)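 Huh-7 cells were treated with DMSO or compound at 1, 5 and 10 μM for 24 h. Cells were lysed in NP-40 buffer with protease and phosphatase inhibitors, and protein was measured by Bradford. Lysate protein was resolved by SDS-PAGE and transferred to PVDF. Membranes were blocked in 5% milk, probed with primary antibodies for 2 h and secondary antibodies for 30 min, and detected by ECL, with β-actin as loading control.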

[7] = Effect on total protein expression of Akt in human HuH7 cells at 1 to 10 uM after 24 hrs by immunoblot analysis; format: cell-based; details: huh-7, 24 h; how it was run: as §1
[8] = tested on: Huh-7; experiment: Selectivity index, ratio of IC50 for human MRC5 cells to IC50 for human HuH7 cells; format: functional
[9] = Cell cycle arrest in human HuH7 cells assessed as accumulation at G2/M phase at 10 uM for 24 hrs by propidium iodide staining based flow cytometry (reference value: 25.2 +/- 3.5%); format: functional; details: Huh-7
[10] = target: T1, DNA topoisomerase 1 (Homo sapiens) (UniProt P11387); experiment: Inhibition of human DNA topoisomerase 1-mediated relaxation of supercoiled pBR322 DNA at 10 uM after 30 mins by ethidium bromide staining based agarose gel electrophoresis
T1 sequence (whole entry): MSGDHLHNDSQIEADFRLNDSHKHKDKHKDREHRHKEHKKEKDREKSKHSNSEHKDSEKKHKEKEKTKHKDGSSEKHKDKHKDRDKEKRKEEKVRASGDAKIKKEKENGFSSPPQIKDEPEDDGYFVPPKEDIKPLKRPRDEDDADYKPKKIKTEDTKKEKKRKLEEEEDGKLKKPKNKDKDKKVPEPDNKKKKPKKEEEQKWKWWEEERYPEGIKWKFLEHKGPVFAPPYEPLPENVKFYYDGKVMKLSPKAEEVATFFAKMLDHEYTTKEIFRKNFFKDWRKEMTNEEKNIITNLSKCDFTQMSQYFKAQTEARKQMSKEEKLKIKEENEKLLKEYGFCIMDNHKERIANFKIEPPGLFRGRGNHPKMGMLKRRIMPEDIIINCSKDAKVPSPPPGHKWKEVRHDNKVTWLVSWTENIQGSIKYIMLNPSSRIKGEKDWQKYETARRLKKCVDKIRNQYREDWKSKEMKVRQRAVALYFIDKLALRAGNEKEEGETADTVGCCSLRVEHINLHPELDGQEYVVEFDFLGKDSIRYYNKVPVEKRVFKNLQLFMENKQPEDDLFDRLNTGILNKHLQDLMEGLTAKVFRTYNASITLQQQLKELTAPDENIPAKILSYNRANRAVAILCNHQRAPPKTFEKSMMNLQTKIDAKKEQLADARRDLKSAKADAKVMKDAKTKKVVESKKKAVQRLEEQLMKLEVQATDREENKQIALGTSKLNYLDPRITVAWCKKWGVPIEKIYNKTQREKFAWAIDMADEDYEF
How it was run: (§2)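 Human topo I or topo II (2 units) was reacted with 0.2 μg supercoiled pBR322 in 20 μl Tris-HCl pH 7.5 containing KCl, DTT, EDTA, MgCl2 and BSA, with DMSO held at 0.5%, for 30 min at 37°C. The reaction was stopped with SDS. Samples were run on 1% agarose in Tris-acetate/EDTA at 1.5 V/cm for 2-3 h and stained with ethidium bromide. Relaxation was quantified by densitometry of the supercoiled band area.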

[11] = Cell cycle arrest in human HuH7 cells assessed as accumulation at S phase at 5 uM for 24 hrs by propidium iodide staining based flow cytometry (reference value: 11.4 +/- 2.4%); format: functional; details: Huh-7
[12] = target: DNA topoisomerase 2-alpha (Homo sapiens) (UniProt P11388); experiment: Inhibition of human DNA topoisomerase 2-mediated relaxation of supercoiled pBR322 DNA at 10 uM after 30 mins by ethidium bromide staining based agarose gel electrophoresis; how it was run: as §2
[13] = tested on: MRC5; experiment: Selectivity index, ratio of IC50 for human MRC5 cells to IC50 for human MDA-MB-231 cells; format: functional
[14] = tested on: Huh-7; experiment: Induction of apoptosis in human HuH7 cells assessed as downregulation of Bcl-2 expression at 1 to 10 uM after 24 hrs by Western blot analysis; format: functional, cell-based; how it was run: as §1
[15] = Cell cycle arrest in human HuH7 cells assessed as accumulation at sub G1 phase at 10 uM for 24 hrs by propidium iodide staining based flow cytometry (reference value: 1.3 +/- 0.7%); format: functional; details: Huh-7
[16] = Cell cycle arrest in human HuH7 cells assessed as accumulation at S phase at 1 uM for 24 hrs by propidium iodide staining based flow cytometry (reference value: 11.4 +/- 2.4%); format: functional; details: Huh-7
[17] = Downregulation of cyclin D1 expression in human HuH7 cells at 1 to 10 uM after 24 hrs by immunoblot analysis; format: functional, cell-based; details: Huh-7; how it was run: as §1
[18] = target: Proto-oncogene tyrosine-protein kinase Src (Homo sapiens) (UniProt P12931); experiment: Inhibition of Src phosphorylation in human HuH7 cells at 1 to 10 uM after 24 hrs by immunoblot analysis; format: cell-based; details: Huh-7; how it was run: as §1
[19] = target: RAC-alpha serine/threonine-protein kinase (Homo sapiens) (UniProt P31749); experiment: Inhibition of AKT1 phosphorylation in human HuH7 cells at 1 to 10 uM after 24 hrs by immunoblot analysis; format: cell-based; details: Huh-7; how it was run: as §1
[20] = Cell cycle arrest in human HuH7 cells assessed as accumulation at S phase at 10 uM for 24 hrs by propidium iodide staining based flow cytometry (reference value: 11.4 +/- 2.4%); format: functional; details: Huh-7
[21] = Antiproliferative activity against human PC3 cells after 72 hrs by XTT assay; format: functional, cell-based; details: PC-3, 72 h
How it was run: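 Cells kept as monolayers in DMEM with 10% FBS, penicillin, streptomycin and amphotericin at 37°C, 5% CO2. Seeded at 5 x 10³ cells/well and exposed to compound for 72 h in medium with 10% FBS. XTT plus electron-coupling reagent added, 4 h at 37°C, absorbance read at 492 nm. Percent of control growth uses mean absorbance (n = 3). The 50% value is taken from the linear portion of the curve.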

RAC-alpha serine/threonine-protein kinase (Homo sapiens), sequence (P31749 whole entry): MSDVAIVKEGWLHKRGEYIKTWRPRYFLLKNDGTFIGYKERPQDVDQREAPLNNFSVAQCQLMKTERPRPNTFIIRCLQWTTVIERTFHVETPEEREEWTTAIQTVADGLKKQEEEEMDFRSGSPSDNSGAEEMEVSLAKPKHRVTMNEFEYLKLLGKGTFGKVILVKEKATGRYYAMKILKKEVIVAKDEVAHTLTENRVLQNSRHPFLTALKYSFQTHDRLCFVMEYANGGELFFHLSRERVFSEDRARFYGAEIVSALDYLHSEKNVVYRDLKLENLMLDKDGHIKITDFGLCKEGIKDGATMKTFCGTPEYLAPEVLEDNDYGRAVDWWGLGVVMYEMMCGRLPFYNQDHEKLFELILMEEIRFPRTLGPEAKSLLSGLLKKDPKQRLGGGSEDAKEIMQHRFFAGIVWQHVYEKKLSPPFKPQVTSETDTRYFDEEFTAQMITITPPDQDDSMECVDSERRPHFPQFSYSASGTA
DNA topoisomerase 2-alpha (Homo sapiens), sequence (P11388 whole entry): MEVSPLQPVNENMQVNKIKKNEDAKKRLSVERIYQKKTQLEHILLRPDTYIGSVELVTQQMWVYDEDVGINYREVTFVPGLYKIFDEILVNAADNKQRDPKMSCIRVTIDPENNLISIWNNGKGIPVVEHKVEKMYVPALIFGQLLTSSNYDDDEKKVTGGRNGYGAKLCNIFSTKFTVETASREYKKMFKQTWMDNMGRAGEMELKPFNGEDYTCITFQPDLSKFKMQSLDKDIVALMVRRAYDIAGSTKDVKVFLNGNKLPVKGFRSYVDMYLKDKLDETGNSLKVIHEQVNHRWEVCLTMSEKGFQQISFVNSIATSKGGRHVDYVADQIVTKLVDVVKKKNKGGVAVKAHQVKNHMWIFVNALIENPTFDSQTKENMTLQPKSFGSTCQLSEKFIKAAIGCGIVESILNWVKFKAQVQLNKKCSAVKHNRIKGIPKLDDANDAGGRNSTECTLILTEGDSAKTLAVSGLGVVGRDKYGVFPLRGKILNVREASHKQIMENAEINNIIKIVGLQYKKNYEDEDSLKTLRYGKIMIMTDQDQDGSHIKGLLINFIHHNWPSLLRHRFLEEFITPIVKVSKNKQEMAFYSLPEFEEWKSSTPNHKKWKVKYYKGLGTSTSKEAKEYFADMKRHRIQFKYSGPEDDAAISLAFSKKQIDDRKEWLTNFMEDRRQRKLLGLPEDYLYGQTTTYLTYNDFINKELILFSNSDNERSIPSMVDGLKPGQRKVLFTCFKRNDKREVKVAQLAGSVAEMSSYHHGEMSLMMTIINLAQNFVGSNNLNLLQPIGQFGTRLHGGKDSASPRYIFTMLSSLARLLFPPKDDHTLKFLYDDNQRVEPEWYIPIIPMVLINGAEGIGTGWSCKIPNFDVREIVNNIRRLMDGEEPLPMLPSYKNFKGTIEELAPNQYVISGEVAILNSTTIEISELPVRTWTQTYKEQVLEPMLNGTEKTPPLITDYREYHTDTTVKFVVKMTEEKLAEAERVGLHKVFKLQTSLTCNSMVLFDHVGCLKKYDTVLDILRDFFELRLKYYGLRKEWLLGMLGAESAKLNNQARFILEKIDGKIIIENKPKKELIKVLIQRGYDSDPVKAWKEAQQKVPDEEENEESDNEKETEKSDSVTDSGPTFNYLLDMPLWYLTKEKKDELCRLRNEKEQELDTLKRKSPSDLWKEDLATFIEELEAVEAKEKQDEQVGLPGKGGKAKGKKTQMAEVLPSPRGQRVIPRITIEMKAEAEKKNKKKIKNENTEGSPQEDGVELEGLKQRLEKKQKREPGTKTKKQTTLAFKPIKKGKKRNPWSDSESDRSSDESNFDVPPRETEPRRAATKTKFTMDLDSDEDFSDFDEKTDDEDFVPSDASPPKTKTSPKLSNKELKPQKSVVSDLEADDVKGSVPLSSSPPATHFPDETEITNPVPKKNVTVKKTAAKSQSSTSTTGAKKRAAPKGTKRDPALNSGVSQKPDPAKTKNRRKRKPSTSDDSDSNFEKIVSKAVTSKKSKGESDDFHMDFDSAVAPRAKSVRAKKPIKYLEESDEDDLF
Proto-oncogene tyrosine-protein kinase Src (Homo sapiens), sequence (P12931 2-536 limits assumed): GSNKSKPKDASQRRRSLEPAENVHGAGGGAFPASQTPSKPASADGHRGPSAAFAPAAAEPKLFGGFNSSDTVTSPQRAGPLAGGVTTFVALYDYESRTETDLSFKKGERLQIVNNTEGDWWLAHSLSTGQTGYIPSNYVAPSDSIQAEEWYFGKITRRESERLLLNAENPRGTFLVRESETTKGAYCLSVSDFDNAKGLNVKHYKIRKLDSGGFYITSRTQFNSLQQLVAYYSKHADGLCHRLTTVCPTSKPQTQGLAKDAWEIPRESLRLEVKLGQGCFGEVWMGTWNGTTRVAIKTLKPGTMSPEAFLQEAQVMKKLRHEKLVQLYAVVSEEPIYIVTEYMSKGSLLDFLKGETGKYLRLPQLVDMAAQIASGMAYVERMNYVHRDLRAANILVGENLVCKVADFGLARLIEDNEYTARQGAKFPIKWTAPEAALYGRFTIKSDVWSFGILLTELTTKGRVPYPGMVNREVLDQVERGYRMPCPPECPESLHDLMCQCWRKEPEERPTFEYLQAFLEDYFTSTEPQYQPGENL

Which results are given for `CN(C)CCCNC(=O)c1cccc2nc3c(nc12)-c1ccccc1/C3=N\OCCCN(C)C.Cl`?
Activity [1]: 55.3%; inhibition [2]: Dose-dependent effect; Activity [3]: 11.5%; Ratio IC50 [4]: 38.43; Activity [5]: 3.8%; Activity [6]: Dose-dependent effect; Activity [7]: Non-toxic; Ratio IC50 [8]: 49.23; Activity [9]: 7.8%; inhibition [10]: Active; Activity [11]: 30.5%; topoisomerase 2 inhibition (active/not active) [12]: Active; Ratio IC50 [13]: 36.22; Activity [14]: Dose-dependent effect; Activity [15]: 23.4%; Activity [16]: 21.6%; Activity [17]: Active; inhibition [18]: Active; inhibition [19]: Active; Activity [20]: 38.4%; IC50 [21]: 820 nM
